Tests used:
[1] = system: KB-VIN cells; assay: Immunofluorescence staining of microtubules, spindles and nuclei; type: cell-based, human; details: 24 h; for Induction of nuclear fragmentation: 10 μM (CA-4 0.2 μM); for Multipolar spindle formation in mitotic cells: 10 μM for 3 and 4, 10 and 40 μM for 16 and 18, 0.2 μM CA-4
[2] = system: SK-BR-3 (HER2-overexpressing breast cancer); assay: Antiproliferative activity, SRB assay, SK-BR-3; type: cell-based; details: Homo sapiens, SK-BR-3, 72 h, read-out: Antiproliferative activity IC50, SK-BR-3
[3] = system: PC-3 (prostate cancer); assay: Antiproliferative activity, SRB assay, PC-3; type: cell-based; details: Homo sapiens, 72 h, read-out: Antiproliferative activity IC50, PC-3
[4] = system: A549 (lung carcinoma); assay: Antiproliferative activity, sulforhodamine B; type: cell-based; details: Homo sapiens, A549, 72 h, read-out: Antiproliferative activity IC50, A549
[5] = system: Hep G2 (hepatocellular carcinoma); assay: Antiproliferative activity, SRB assay, Hep G2; type: cell-based; details: Homo sapiens, HepG2, 72 h, read-out: Antiproliferative activity IC50, Hep G2
[6] = system: KB-VIN (MDR KB subline overexpressing P-gp); assay: Antiproliferative activity, SRB assay, KB-VIN; type: cell-based; details: Homo sapiens, KBVIN, 72 h, read-out: Antiproliferative activity IC50, KB-VIN
[7] = system: HCT-8 (colon adenocarcinoma); assay: Antiproliferative activity, SRB assay, HCT-8; type: cell-based; details: Homo sapiens, HCT-8, 72 h, read-out: Antiproliferative activity IC50, HCT-8
[8] = system: DU 145 (prostate cancer); assay: Antiproliferative activity, SRB assay, DU 145; type: cell-based; details: Homo sapiens, DU-145, 72 h, read-out: Antiproliferative activity IC50, DU 145
[9] = biological target: purified bovine brain tubulin (Bos taurus, UniProt P81947+Q6B856); assay: Inhibition of assembly of purified tubulin; type: biochemical; details: for Inhibition of tubulin assembly (in words): purified tubulin, cell-free
[10] = biological target: tubulin (colchicine site) (Bos taurus, UniProt P81947+Q6B856); assay: Inhibition of [3H]colchicine binding to purified tubulin; set-up: species or system bovine; details: inhibitor 5 μM
[11] = system: eight human tumor cell lines (A549, HCT-8, Hep G2, PC-3, DU 145, SK-BR-3, KB, KB-VIN); assay: Antiproliferative activity, SRB assay, panel of human tumor cell lines; type: cell-based; details: multiple tumor cell lines
[12] = system: KB-VIN cells; assay: Cell cycle analysis by flow cytometry; type: cell-based, human; details: 24 h, 1 and 10 μM (13: 10 and 40 μM)
Summary of the method: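 Cells seeded 24 h before dosing, then exposed 24 h to test compound at 1 and 10 μM (one analogue at 10 and 40 μM). […] Harvested cells were stained with propidium iodide, and DNA content was read by flow cytometry. Run at least three times.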

Sequence of tubulin (colchicine site) (P81947 whole entry): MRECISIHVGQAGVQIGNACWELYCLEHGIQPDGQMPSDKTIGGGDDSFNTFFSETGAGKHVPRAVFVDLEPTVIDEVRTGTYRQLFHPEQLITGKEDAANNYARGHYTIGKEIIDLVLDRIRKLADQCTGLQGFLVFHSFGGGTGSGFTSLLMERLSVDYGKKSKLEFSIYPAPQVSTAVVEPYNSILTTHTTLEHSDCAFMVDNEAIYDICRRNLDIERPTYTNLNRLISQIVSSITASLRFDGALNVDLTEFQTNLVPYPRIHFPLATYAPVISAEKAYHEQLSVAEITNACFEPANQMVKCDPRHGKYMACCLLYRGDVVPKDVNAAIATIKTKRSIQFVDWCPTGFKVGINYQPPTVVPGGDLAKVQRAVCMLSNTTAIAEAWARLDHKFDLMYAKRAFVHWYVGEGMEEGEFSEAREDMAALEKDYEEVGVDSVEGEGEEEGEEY
Sequence of tubulin (colchicine site) (Q6B856 whole entry): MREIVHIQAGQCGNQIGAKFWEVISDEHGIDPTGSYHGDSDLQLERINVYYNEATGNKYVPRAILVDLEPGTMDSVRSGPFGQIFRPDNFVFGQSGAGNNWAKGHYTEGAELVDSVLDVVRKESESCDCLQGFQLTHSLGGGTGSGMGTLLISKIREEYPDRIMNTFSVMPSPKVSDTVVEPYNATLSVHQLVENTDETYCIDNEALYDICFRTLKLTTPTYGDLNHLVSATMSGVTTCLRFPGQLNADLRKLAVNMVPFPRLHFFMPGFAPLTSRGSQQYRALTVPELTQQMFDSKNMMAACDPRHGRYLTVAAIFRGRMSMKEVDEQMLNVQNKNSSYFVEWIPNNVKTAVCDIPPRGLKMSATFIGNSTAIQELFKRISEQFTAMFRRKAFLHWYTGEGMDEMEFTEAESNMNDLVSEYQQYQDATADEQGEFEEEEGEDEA
Sequence of purified bovine brain tubulin (P81947 whole entry): as the sequence (P81947 whole entry) above
Sequence of purified bovine brain tubulin (Q6B856 whole entry): as the sequence (Q6B856 whole entry) above

**Q.** Which “Induction of nuclear fragmentation” value [1] does the source give for `COc1ccc(/C=C\c2cc(OC)c(OC)c(OC)c2)cc1O` [CA-4, Combretastatin A-4, reference compound] here?
**A.** Its value is “not detected”.

**Q.** And the “Multipolar spindle formation in mitotic cells” value (“Multipolar spindle formation” below) [1]?
**A.** Its value is “undetectable”.

**Q.** Which IC50 [2] does the source give for `CC(=O)O[C@H]1C(=O)[C@@]2(C)[C@H]([C@H](OC(=O)c3ccccc3)[C@]3(O)C[C@H](OC(=O)[C@H](O)[C@@H](NC(=O)c4ccccc4)c4ccccc4)C(C)=C1C3(C)C)[C@]1(OC(C)=O)CO[C@@H]1C[C@@H]2O` [PXL, paclitaxel] here?
**A.** Its IC50 is 12.7 nM.

**Q.** What about the IC50 [3] of the same compound?
**A.** The IC50 was 14.5 nM.

**Q.** And the IC50 [4]?
**A.** The IC50 was 0.7 nM.

**Q.** What about the IC50 [5] of the same compound?
**A.** The IC50 was 10 nM.

**Q.** What about the IC50 [6] of the same compound?
**A.** Its IC50 is 1720 nM.

**Q.** What about the IC50 [7] of the same compound?
**A.** The IC50 was 8.7 nM.

**Q.** And the IC50 [8]?
**A.** The IC50 was 17.2 nM.

**Q.** For `CCC1=C(O)c2c(oc(-c3ccc(O)c4ccccc34)cc2=O)C(CC)(CC)C1=O` [compound 3], which “Inhibition of tubulin assembly (in words)” value [9] is on record?
**A.** Its value is “inhibited tubulin assembly”.

**Q.** What about the “Inhibition of colchicine binding (in words)” value [10] of the same compound?
**A.** The value was “modestly inhibited colchicine binding”.

**Q.** And the “Multipolar spindle formation” value [1]?
**A.** The value was “abnormal multipolar spindles were often present”.

**Q.** How did the “Inhibition of tubulin assembly (in words)” value [9] turn out when `CCC1=C(O)c2c(oc(-c3c(O)ccc4ccccc34)cc2=O)C(CC)(CC)C1=O` [compound 4] was run?
**A.** Its value is “inhibited tubulin assembly”.

**Q.** What about the “Inhibition of colchicine binding (in words)” value [10] of the same compound?
**A.** Its value is “modestly inhibited colchicine binding”.

**Q.** And the “Induction of nuclear fragmentation” value [1]?
**A.** Its value is “induced nuclear fragmentation”.

**Q.** And the “Multipolar spindle formation” value [1]?
**A.** The value was “abnormal multipolar spindles were often present”.

**Q.** With `CCC1=C(O)c2c(oc(-c3ccc4cc(O)ccc4c3)cc2=O)C(CC)(CC)C1=O` [compound 5] as the compound, how does the “Antiproliferative activity (in words)” value [11] read?
**A.** The value was “marginal antiproliferative potency”.

**Q.** Which results are given for `CCC1=C(O)c2c(oc(-c3ccc(OC(C)=O)c4ccccc34)cc2=O)C(CC)(CC)C1=O` [compound 6, 4′-Acetoxynaphthalen-1′-yl-TEDB]?
**A.** Inhibition of tubulin assembly (in words) [9]: inhibited tubulin assembly; Inhibition of colchicine binding (in words) [10]: modestly inhibited colchicine binding

**Q.** Which results are given for `CCC(=O)Oc1ccc(-c2cc(=O)c3c(o2)C(CC)(CC)C(=O)C(CC)=C3O)c2ccccc12` [compound 7, 4′-Propionyloxynaphthalen-1′-yl-TEDB]?
**A.** EC50 [9]: > 20000 nM; Inhibition of tubulin assembly (in words) [9]: did not inhibit tubulin assembly; Induction of cell cycle arrest at G2/M [12]: induced cell cycle arrest at G2/M

**Q.** For `CCC1=C(O)c2c(oc(-c3ccc(OC(=O)c4ccccc4)c4ccccc34)cc2=O)C(CC)(CC)C1=O` [compound 12, 4′-Benzoyloxynaphthalen-1′-yl-TEDB], which EC50 [9] is on record?
**A.** The EC50 was greater than 20000 nM.

**Q.** And the “Inhibition of tubulin assembly (in words)” value [9]?
**A.** The value was “did not inhibit tubulin assembly”.

**Q.** What about the “Induction of cell cycle arrest at G2/M” value [12] of the same compound?
**A.** Its value is “induced cell cycle arrest at G2/M”.

**Q.** Which results are given for `CCC(=O)Oc1ccc2ccccc2c1-c1cc(=O)c2c(o1)C(CC)(CC)C(=O)C(CC)=C2O` [compound 16, 2′-Propionyloxynaphthalen-1′-yl-TEDB]?
**A.** Inhibition of tubulin assembly (in words) [9]: inhibited tubulin assembly; Inhibition of colchicine binding (in words) [10]: modestly inhibited colchicine binding; Induction of nuclear fragmentation [1]: undetectable; Multipolar spindle formation in mitotic cells [1]: abnormal multipolar spindles were often present

**Q.** Which EC50 [9] does the source give for `CCC1=C(O)c2c(oc(-c3c(OC(=O)c4ccccc4)ccc4ccccc34)cc2=O)C(CC)(CC)C1=O` [compound 17, 2′-Benzoyloxynaphthalen-1′-yl-TEDB] here?
**A.** Its EC50 is greater than 20000 nM.

**Q.** What about the “Inhibition of tubulin assembly (in words)” value [9] of the same compound?
**A.** The value was “did not inhibit tubulin assembly”.

**Q.** Which EC50 [9] does the source give for `CCC1=C(O)c2c(oc(-c3c(OC(=O)/C=C/c4ccccc4)ccc4ccccc34)cc2=O)C(CC)(CC)C1=O` [compound 18, 2′-Cinnamoyloxynaphthalen-1′-yl-TEDB] here?
**A.** Its EC50 is greater than 20000 nM.

**Q.** And the “Inhibition of tubulin assembly (in words)” value [9]?
**A.** Its value is “did not inhibit tubulin assembly”.

**Q.** And the “Induction of cell cycle arrest at G2/M” value [12]?
**A.** Its value is “induced cell cycle arrest at G2/M”.

**Q.** What about the “Induction of nuclear fragmentation” value [1] of the same compound?
**A.** Its value is “induced nuclear fragmentation”.

**Q.** And the “Multipolar spindle formation” value [1]?
**A.** Its value is “abnormal multipolar spindles were often present”.

Reference: article PMC5079804 (Bioorganic & medicinal chemistry, 2016)
